High-throughput results: PubChem, several laboratories
NRP1-CendR mod – NRP-1/CendR interaction modulation; 360,000 tested, 0.85% active; AID 602438; O14786; inhibition, % at 25 µM; FAM-RPARPAR peptide binding to NRP-1, fluorescence polarization;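 active means inhibition or corrected inhibition above about 18%, plus a signal ratio from 0.5 to 1.5, limit read from the data, passing the limit was not always enough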
Target sequence (O14786 whole entry, looked up): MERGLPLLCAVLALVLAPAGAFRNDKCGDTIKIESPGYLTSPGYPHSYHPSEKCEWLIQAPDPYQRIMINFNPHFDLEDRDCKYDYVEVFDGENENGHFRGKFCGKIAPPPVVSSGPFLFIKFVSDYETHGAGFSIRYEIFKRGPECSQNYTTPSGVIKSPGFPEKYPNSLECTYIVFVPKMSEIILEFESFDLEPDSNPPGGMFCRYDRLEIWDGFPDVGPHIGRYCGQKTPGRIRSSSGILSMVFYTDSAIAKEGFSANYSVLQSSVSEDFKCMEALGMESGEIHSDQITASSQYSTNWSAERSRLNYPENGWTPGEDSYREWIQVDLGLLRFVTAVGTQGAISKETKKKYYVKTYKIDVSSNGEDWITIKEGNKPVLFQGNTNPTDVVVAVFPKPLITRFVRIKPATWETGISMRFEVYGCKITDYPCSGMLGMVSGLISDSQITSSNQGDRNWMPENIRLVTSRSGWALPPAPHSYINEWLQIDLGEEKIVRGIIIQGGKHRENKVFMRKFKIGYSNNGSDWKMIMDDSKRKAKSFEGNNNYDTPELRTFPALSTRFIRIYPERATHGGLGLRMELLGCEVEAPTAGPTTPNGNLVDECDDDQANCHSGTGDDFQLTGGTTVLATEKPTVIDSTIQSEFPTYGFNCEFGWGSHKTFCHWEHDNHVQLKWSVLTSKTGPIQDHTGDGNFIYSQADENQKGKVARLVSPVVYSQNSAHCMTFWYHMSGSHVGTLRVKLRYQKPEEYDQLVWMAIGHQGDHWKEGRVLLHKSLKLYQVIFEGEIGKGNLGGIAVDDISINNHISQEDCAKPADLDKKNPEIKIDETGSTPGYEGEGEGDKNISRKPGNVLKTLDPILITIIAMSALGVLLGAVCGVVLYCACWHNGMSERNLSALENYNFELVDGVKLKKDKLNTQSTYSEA
V-ATPase pH – alters yeast V-ATPase proton transport | response, % at 10 µM | 350,000 tested, 0.37% active | S. cerevisiae, pHLuorin cytosolic pH fluorescence; in the data active means response mostly above about 7.3%, no sharp cut-off; inactive means mostly below about 5.4%; further: actives read high
T cruzi repl – blocks replication of Trypanosoma cruzi; T. cruzi beta-gal in NIH3T3, luminescence, 90 h; inhibition, % (no concentration beside the values); 300,000 tested, 1.4% active; AID 1885;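 active means mean inhibition across valid replicates above about 55%, limit read from the data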;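 further: signal also drops with host cell toxicity which is not excluded here; higher percent means less beta-gal luminescence so fewer parasites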
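Material: NIH/3T3 host cells with β-galactosidase reporter T. cruzi; Input: 5,000 host fibroblasts per well; Medium: DMEM, 2% fetal bovine serum; Compound: 50 nL DMSO compound solution per well; Schedule: 3 h host attachment, then at least 90 h co-culture; Detection: luminescent β-galactosidase signal after 60 min lysis.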
HIF act – HIF pathway transcriptional activation; 300,000 tested, 0.32% active; activation, % at 7.5 µM (by protocol); U2OS HRE-luciferase reporter, luminescence; normalized: DMSO 0%, desferrioxamine 100%;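 active means mean activation of at least 10% of the iron chelator positive control signal, with at least half of replicates also reaching 10%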
Yeast superoxide – lowers age-related superoxide in aged yeast cells | S. cerevisiae aged cells, superoxide DHE fluorescence; hits give low values | superoxide response (% of plate mean), % at 10 µM | 330,000 tested, 0.18% active;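 active means superoxide response under a set limit, about three screen SD below normal, cut at about 65% in these data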;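 further: yeast aged for seven days with compound at 30 °C before DHE staining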
AI-2 QS mod – modulates the Vibrio harveyi AI-2 quorum sensing system; Vibrio harveyi JMH597 AI-2 luminescence/OD600 ratio, 9 h; hits give low values; strain lacks LuxN and CqsS sensors; 0 = neutral-control median; activity change, % at 7.5 µM; 300,000 tested, 0.4% active; AID 2094; in the data active means activity change below about -75%, passing the limit was not always enough;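 further: luminescence divided by OD600 gain over 9 h not by final OD600 alone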
Each line names hits and unclear results; the compound was inactive in the other large screens. Compounds with a hit are over-represented: about 3% of the library has one in this group of screens.

NCC12CC3CC(C1)CC(c1ccc(Cl)cc1)(C3)C2	T cruzi repl 64
Cc1ccc(OCC(=O)Nc2ccc(S(=O)(=O)N(C)C3CCN(C)CC3)cc2)c(C)c1	T cruzi repl 61
Cc1ccc(NC(=O)c2ccc(S(=O)(=O)NCc3ccco3)cc2)cc1	none
O=[N+]([O-])c1cc(-c2nnc(Nc3ccccc3)c3ccccc23)ccc1N1CCOCC1	T cruzi repl 57.2
CCCC(=O)NC(=S)Nc1cccc(C(C)=O)c1	AI-2 QS mod -77.8
O=C(CN1CCC(c2nc3ccccc3s2)CC1)NCc1ccccc1	T cruzi repl 64.3
CN1CCN(S(=O)(=O)c2cccc(C(=O)Nc3sc4c(c3-c3nc5ccccc5[nH]3)CCCC4)c2)CC1	T cruzi repl 58.5
O=C(O)CSc1nnc(COc2cccc3cccnc23)n1-c1ccc(Cl)cc1	none
N#C/C(=C/c1ccc(O)c([N+](=O)[O-])c1)C(=O)Nc1ccccc1	none
Cc1ccc(Nc2nnc(-c3ccc(N4CCOCC4)c([N+](=O)[O-])c3)c3ccccc23)cc1	none
Cc1cc(CNC(=O)COc2ccc(F)cc2)c2ccccc2n1	none
O=C(c1ccc(F)cc1F)C1CCN(c2ccc([N+](=O)[O-])cn2)CC1	none
NC(=O)C1CCN(C(=O)C(=O)c2cn(CC(=O)N3CCCCCC3)c3ccccc23)CC1	T cruzi repl 61.9
COc1ccc(-c2cc(C(F)(F)F)nc(SCC(=O)NCCN3CCOCC3)n2)cc1OC	NRP1-CendR mod 31.1
CCOC(=O)c1ccc2ncc(C(=O)OCC)c(NCCN(C)C)c2c1	NRP1-CendR mod 60
O=Cc1cc(CCC(=O)O)ccc1O	none
CC(C)Cn1cnc2c(c(-c3ccccc3)c(-c3ccccc3)n2Cc2ccco2)c1=N	T cruzi repl 59.7
O=c1[nH]c(-c2ccccn2)nc2sc(-c3ccccc3)cc12	T cruzi repl 55, HIF act 72 (no result: Yeast superoxide)
COc1cc([N+](=O)[O-])cc2sc(NC(=O)C3CC3)nc12	none
CCN(CC)C(=O)CN(C#N)c1nc(OC)nc(N(C)C)n1	none
COc1cc(/C=N/NC2=NS(=O)(=O)c3ccccc32)cc(OC)c1OC	none
Oc1ccc(-c2nccc(-c3ccc(Cl)cc3Cl)n2)cc1	NRP1-CendR mod 40.2, T cruzi repl 79.0
O=C(O)C1OC1(c1ccccc1Cl)c1ccccc1Cl (stereo unspecified)	NRP1-CendR mod 24 (no result: T cruzi repl, HIF act, Yeast superoxide, AI-2 QS mod)
CN1Cc2sc(NC(=S)NC(=O)c3ccccc3)c(C#N)c2CC1(C)C	V-ATPase pH 29 (no result: NRP1-CendR mod)
O=c1nc(-c2ccccc2)n(-c2ccc(Cl)cc2)[nH]1	none
COc1cccc(NC(=O)CSc2cccc[n+]2[O-])c1	none (no result: T cruzi repl, HIF act, AI-2 QS mod)
O=C(CSc1nnnn1-c1ccccc1)Nc1ccc(Cl)cc1	none
Cc1ccc(Nc2nc(-c3sc(N)nc3C)cs2)cc1	V-ATPase pH 14.3
Fc1ccc(CSc2nnc(-c3ccncc3)o2)cc1	AI-2 QS mod -78
Cc1nn(C)c(=O)n1N(C)c1ncc(C(F)(F)F)cc1Cl	none
Cc1[nH]c2ccccc2c1/C=C/c1cc[n+](C)cc1	V-ATPase pH 13 (no result: Yeast superoxide)
CNC(=O)c1c(NC(=O)c2ccco2)sc(C)c1C	none
Cc1cccc(N(CC(O)CON=C2c3ccccc3-c3ccccc32)S(C)(=O)=O)c1 (stereo unspecified)	T cruzi repl 60
CCOC(=O)c1cc2c(=O)n3ccccc3nc2n(CC2CCCO2)c1=NC(=O)/C=C/c1ccccc1 (stereo unspecified)	NRP1-CendR mod 29 (no result: AI-2 QS mod)
Cc1cc(C)n(C2CC(=O)N(c3cc(Cl)cc(Cl)c3)C2=O)n1 (stereo unspecified)	NRP1-CendR mod 35
CCOC(=O)C1(Cc2cccc(OC)c2)CCCN(Cc2c(C)nn(C(C)C)c2C)C1 (stereo unspecified)	T cruzi repl 64
CN1CCN(C(=O)c2ccc(COc3ccc(C(C)(C)C)cc3)o2)CC1	NRP1-CendR mod 23
O=C(/C=C/c1ccc(Cl)cc1Cl)n1cccn1	none
COc1ccc(N=Cc2c(O)[nH]c3ccccc23)cc1	none
COc1ccccc1CCNC(=O)C1CCC(=O)N(Cc2cccc(F)c2)C1 (stereo unspecified)	none (no result: Yeast superoxide)
O=c1[nH]n2c(C(F)(F)F)cc(C3CC3)nc2c1N=Nc1ccccc1	NRP1-CendR mod 24
Cc1ccc(OC(C)C(=O)Nc2ccccc2C(=O)N2CCN(C)CC2)cc1 (stereo unspecified)	NRP1-CendR mod 20
O=C(Cn1cnc([N+](=O)[O-])c1)Nc1cc(Oc2ccc(Cl)cc2Cl)cc([N+](=O)[O-])c1	T cruzi repl 57
O=C(CSc1n[nH]c(-c2ccccc2)n1)N1CCCC1	none
Cc1cc(C(F)(F)F)n2[nH]c(=O)c(N=Nc3ccccc3)c2n1	none
CC1(C(=O)NS(=O)(=O)c2cccc(C#N)c2)CCN1C(=O)CC1CCCC1 (stereo unspecified)	none (no result: V-ATPase pH, T cruzi repl, HIF act, Yeast superoxide, AI-2 QS mod)
O=S(=O)(CCN1CCN(c2ccccc2O)CC1)c1ccc(Cl)cc1	none (no result: T cruzi repl, HIF act, Yeast superoxide, AI-2 QS mod)
Cc1cc(C(=O)CSc2nc(N)cc(=O)[nH]2)c(C)n1CC1CCCO1 (stereo unspecified)	NRP1-CendR mod 21.4 (no result: T cruzi repl, HIF act, AI-2 QS mod)
O=C(Nc1nc(-c2ccccn2)cs1)Nc1ccc(F)cc1F	T cruzi repl 55
COc1ccc(/C=C2\C(=O)OCc3cc(OC)c(OC)cc32)cc1OC	NRP1-CendR mod 25
O=C(Nc1ccccc1N1CCN(C(=O)c2ccc(Cl)cc2)CC1)c1ccc(Br)cc1	T cruzi repl 64.1
CC(C)CC(=O)NC(c1ccccc1Cl)c1c(O)ccc2ccccc12 (stereo unspecified)	none
CN1C(=S)SC(N(O)C(=O)Nc2cccc3ccccc23)C1(C)C (stereo unspecified)	NRP1-CendR mod 31
C/C(=N\NC(=S)NCCc1ccccc1)c1cccs1	NRP1-CendR mod 28
Cc1sc2nc(CSCC(=O)N(C)c3ccccc3)[nH]c(=O)c2c1C	none
Cc1onc(-c2ccccc2)c1C(=O)NC(C)CCc1ccccc1 (stereo unspecified)	none
CC(C)(C)c1ccc(OCCOc2ccc(C(C)(C)C)cc2NC=O)c(NC=O)c1	T cruzi repl 59.1
Cc1cc(C(=O)Nc2nc(-c3ccccn3)cs2)ccc1[N+](=O)[O-]	T cruzi repl 80 (no result: AI-2 QS mod)
